Test results as given in ChEMBL document CHEMBL4033616, “Identification of spirobisnaphthalene derivatives with anti-tumor activities from the endophytic fungus Rhytidhysteron rufulum AS21B” (Bioorg Med Chem, 2017).

Assays:
[1] = tested on: Ramos; assay: Cytotoxicity against human Ramos cells assessed as decrease in cell viability after 24 hrs by CellTiter-Glo assay; type: functional, cell-based
Method in brief: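 Human lymphoma Ramos cells, expanded to exponential growth in RPMI 1640 plus 10% (v/v) fetal calf serum under humidified 5% CO2. Seeded cells were treated with compounds at the indicated concentrations, 37 °C, 24 h. Viability was measured from the cellular ATP level with the CellTiter-Glo kit.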

[2] = tested on: NCI-H1975; assay: Cytotoxicity against human NCI-H1975 cells assessed as decrease in cell viability after 72 hrs by CellTiter-Glo assay; type: functional, cell-based; conditions: NCI-H1975, 72 h
Method in brief: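 NSCLC H1975 cells grown to exponential phase in RPMI 1640 with 10% (v/v) fetal calf serum, humidified 5% CO2. Seeded cells were exposed to compounds at the indicated concentrations for 72 h at 37 °C. Viability was read as the ATP level in living cells (CellTiter-Glo).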

Structure (SMILES) | IC50 [1] | IC50 [2]
CO[C@@H]1CC(=O)C2=CCCC3(Oc4cccc5cccc(c45)O3)[C@@H]2[C@@H]1O | 0.461 µM | 10.2 µM
O=C1C=C[C@@H](O)[C@@H]2C1=CCCC21Oc2cccc3cccc(c23)O1 | 0.048 µM | 1.17 µM
O=C1C2=CCCC3(Oc4cccc5cccc(c45)O3)[C@@H]2[C@H](O)[C@@H]2O[C@H]12 | 18 µM | 7.3 µM
O=C1C=C[C@]2(Oc3cccc4c(O)ccc(c34)O2)c2ccccc21 | 15 µM | > 100 µM
O=C1CC[C@]23Oc4ccc(O)c5c4[C@@](C=CC5=O)(Oc4cccc1c42)O3 | 82.9 µM | > 100 µM
CC(=O)O[C@@H]1C=CC(=O)C2=CCCC3(Oc4cccc5cccc(c45)O3)[C@@H]21 | 0.018 µM | 0.252 µM
CO[C@H]1CCC2(Oc3cccc4cccc(c34)O2)C2=C1C(=O)C=CC2=O | 31.7 µM | > 100 µM
O[C@H]1[C@@H]2[C@H]([C@@H](O)CCC23Oc2cccc4cccc(c24)O3)[C@@H](O)C[C@@H]1O | > 100 µM | > 100 µM
Oc1cccc2c1[C@@H](O)CCC21Oc2cccc3cccc(c23)O1 | > 100 µM | > 100 µM
O=C1CCC(O)c2cccc(O)c21 (stereo unspecified) [4,8-DIHYDROXY-1-TETRALONE] | 23.1 µM | 50 µM
CN(C)C/C=C/C(=O)Nc1cc2c(Nc3ccc(F)c(Cl)c3)ncnc2cc1O[C@H]1CCOC1 [AFATINIB] |  | 1.97 µM
C=CC(=O)N1CCC[C@@H](n2nc(-c3ccc(Oc4ccccc4)cc3)c3c(N)ncnc32)C1 [IBRUTINIB] | 28.7 µM | 
O=C1CCC2(Oc3cccc4cccc(c34)O2)c2cccc(O)c21 [PALMARUMYCIN CP2] | 18 µM | > 100 µM
O=C1CCC2(Oc3cccc4cccc(c34)O2)c2c(O)ccc(O)c21 [PALMARUMYCIN CP17] | 33.1 µM | > 100 µM
